Measured values published in ChEMBL document CHEMBL4118269 (J Med Chem, 2018).

Assays:
[1] = target: Lanosterol 14-alpha demethylase (Aspergillus) (UniProt B8NUK6+Q9P8R0+G4WW85); assay: Inhibition of Aspergillus fumigatus CYP51 assessed as reduction in [3-3H]eburicol 14alpha-demethylation at 0.75 uM preincubated for 60 secs followed by NADPH addition measured after 60 mins by RP-HPLC analysis relative to control
Summary of the method: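 E. coli-expressed, purified CYP51 (0.5 μM) with rat NADPH-P450 reductase (1.0 μM), 100 μM dilauroylphosphatidylcholine, isocitrate dehydrogenase/isocitrate NADPH regeneration, in 50 mM K phosphate pH 7.2 with 10% glycerol and 0.1% Triton X-100. [3-3H]eburicol 25 μM final, inhibitor 0.75 μM final (1.5:1:50 inhibitor:enzyme:substrate), 37 °C. Started with 100 μM NADPH, 60 min, EtOAc extraction, radio-HPLC. Percent inhibition, triplicate, mean ± SD.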

in vitro [2] = settings: human, liver microsomes
[3] = Half life in human liver microsomes at 1 uM preincubated for 5 mins followed by NADPH addition measured up to 45 mins by LC-MS/MS analysis; type: ADME, microsome; settings: 0.75 h
Summary of the method: (§1)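 Pooled liver microsomes (0.5 mg/mL; male CD-1 mouse, male Sprague Dawley rat, or mixed-gender human) with 1 μM compound in 100 mM potassium phosphate pH 7.4, 3 mM MgCl2, 37 °C with shaking. 5 min preincubation, then 1 mM NADPH. Aliquots at 0, 3, 7, 15, 25, 45 min quenched in cold CH3CN with carbamazepine internal standard, then LC/MS/MS. Triplicate; T1/2 = ln2/k from the slope of ln % remaining versus time.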

in vitro [4] = settings: CD-1, mouse, liver microsomes
in vitro [5] = settings: human, liver microsomes; remark: listed apart in the source
[6] = Half life in CD-1 mouse liver microsomes at 1 uM preincubated for 5 mins followed by NADPH addition measured up to 45 mins by LC-MS/MS analysis; type: ADME, microsome; settings: 0.75 h; summary of the method: as §1
in vitro [7] = settings: CD-1, mouse, liver microsomes; remark: listed apart in the source
[8] = Lipophilicity, log P of the compound; type: physicochemical; settings: octanol/water
[9] = target: Lanosterol 14-alpha demethylase (Candida albicans (strain SC5314 / ATCC MYA-2876) (Yeast), UniProt P10613); assay: Inhibition of Candida albicans CYP51 assessed as reduction in [3-3H]lanosterol 14alpha-demethylation at 0.75 uM preincubated for 60 secs followed by NADPH addition measured after 60 mins by RP-HPLC analysis relative to control; settings: 1 h
Chain of Lanosterol 14-alpha demethylase (Candida albicans (strain SC5314 / ATCC MYA-2876) (Yeast), UniProt P10613) (P10613 whole entry): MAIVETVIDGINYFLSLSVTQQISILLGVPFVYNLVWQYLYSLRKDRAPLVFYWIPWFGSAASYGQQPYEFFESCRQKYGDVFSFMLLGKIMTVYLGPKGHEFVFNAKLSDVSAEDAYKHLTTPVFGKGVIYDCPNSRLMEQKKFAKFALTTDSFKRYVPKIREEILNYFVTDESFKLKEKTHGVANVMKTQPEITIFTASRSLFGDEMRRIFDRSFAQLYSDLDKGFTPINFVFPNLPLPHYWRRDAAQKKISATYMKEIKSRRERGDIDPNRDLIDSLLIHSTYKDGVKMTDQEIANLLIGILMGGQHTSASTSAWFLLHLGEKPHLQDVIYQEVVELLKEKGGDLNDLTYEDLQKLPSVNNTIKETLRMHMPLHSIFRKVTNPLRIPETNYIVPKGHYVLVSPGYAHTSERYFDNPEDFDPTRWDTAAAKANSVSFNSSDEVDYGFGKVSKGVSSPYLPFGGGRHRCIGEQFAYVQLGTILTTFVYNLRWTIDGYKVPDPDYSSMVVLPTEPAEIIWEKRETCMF
Summary of the method: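 C. albicans CYP51 expressed in E. coli and purified, 0.5 μM, with 1.0 μM rat NADPH-P450 reductase, dilauroylphosphatidylcholine and isocitrate dehydrogenase/isocitrate regeneration in 50 mM potassium phosphate pH 7.2, 10% glycerol, 0.1% Triton X-100. Substrate 25 μM final; inhibitor:enzyme:substrate 1.5:1:50. 37 °C, started with 100 μM NADPH. Sterols extracted with EtOAc, radio-HPLC. Triplicate, mean ± SD.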

in vitro [10] = settings: Sprague-Dawley, rat, liver microsomes
in vitro [11] = settings: Sprague-Dawley, rat, liver microsomes; remark: listed apart in the source
[12] = Half life in Sprague-Dawley rat liver microsomes at 1 uM preincubated for 5 mins followed by NADPH addition measured up to 45 mins by LC-MS/MS analysis; type: ADME, microsome; settings: 0.75 h; summary of the method: as §1
[13] = target: T1, Lanosterol 14-alpha demethylase (Aspergillus, UniProt B8NUK6+G4WW85+Q9P8R0); assay: Binding affinity to Aspergillus fumigatus CYP51 by spectral titration method; settings: read-out: Kd(app)
T1 sequence (B8NUK6 whole entry): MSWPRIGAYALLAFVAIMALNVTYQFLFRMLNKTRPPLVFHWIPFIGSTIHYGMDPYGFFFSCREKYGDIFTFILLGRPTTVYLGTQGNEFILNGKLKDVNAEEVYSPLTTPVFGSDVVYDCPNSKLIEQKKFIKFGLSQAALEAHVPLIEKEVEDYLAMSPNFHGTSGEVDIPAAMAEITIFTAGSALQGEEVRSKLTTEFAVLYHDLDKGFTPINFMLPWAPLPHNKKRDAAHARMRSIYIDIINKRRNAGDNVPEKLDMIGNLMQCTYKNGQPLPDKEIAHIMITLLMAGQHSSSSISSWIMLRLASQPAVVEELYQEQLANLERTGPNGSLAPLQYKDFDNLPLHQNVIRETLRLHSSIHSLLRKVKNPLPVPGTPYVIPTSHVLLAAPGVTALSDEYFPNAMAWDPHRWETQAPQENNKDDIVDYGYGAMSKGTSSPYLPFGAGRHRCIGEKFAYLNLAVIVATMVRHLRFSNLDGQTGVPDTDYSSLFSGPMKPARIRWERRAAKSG
T1 sequence (Q9P8R0 whole entry): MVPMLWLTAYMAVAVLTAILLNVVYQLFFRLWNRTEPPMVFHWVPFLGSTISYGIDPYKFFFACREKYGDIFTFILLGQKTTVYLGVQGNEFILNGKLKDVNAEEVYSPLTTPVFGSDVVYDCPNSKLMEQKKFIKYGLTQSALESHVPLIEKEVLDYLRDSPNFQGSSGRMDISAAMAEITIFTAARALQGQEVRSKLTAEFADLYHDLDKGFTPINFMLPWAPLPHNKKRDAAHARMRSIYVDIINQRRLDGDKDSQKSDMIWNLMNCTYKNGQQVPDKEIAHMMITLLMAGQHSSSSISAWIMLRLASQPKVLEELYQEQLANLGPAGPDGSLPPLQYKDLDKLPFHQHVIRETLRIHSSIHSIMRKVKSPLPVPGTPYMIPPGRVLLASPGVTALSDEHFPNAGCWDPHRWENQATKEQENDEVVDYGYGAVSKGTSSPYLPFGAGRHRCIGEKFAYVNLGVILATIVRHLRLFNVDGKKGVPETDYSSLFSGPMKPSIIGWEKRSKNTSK
T1 sequence (G4WW85 whole entry): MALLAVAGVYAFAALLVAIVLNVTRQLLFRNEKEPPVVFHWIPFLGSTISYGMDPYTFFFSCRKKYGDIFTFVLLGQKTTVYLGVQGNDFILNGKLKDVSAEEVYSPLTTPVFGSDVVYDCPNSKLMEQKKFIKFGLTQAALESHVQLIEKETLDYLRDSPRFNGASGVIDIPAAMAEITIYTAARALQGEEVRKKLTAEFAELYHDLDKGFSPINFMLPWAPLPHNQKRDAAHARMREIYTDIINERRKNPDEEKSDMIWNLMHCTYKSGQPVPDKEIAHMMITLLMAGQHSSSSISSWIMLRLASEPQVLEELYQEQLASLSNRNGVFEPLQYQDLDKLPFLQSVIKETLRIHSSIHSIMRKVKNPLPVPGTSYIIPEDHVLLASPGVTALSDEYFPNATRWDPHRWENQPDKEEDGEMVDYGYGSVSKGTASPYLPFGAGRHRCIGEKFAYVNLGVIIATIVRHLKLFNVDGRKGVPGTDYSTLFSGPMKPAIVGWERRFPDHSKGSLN
Summary of the method: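 Purified CYP51 at 0.5 μM in 5 cm path cuvettes, titrated from 0.2 mM DMSO stocks over 0.1–0.8 μM ligand. Type II red shift of the Soret band (417 to 424 nm) followed as ΔA (Amax−Amin) in difference spectra. Kd obtained by fitting to the quadratic tight-binding equation using total ligand and enzyme concentrations.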

SMILES | inhibition [1] [%] | CLint scaled at 0.75 h, 1 µM (in vitro [2]) [mL/min/kg] | t1/2 [3] [h] | CLint scaled at 0.75 h, 1 µM (in vitro [4]) [mL/min/kg] | CLhep predicted at 0.75 h, 1 µM (in vitro [5]) [mL/min/kg] | t1/2 [6] [h] | CLhep predicted at 0.75 h, 1 µM (in vitro [7]) [mL/min/kg] | logP [8] | inhibition at 0.75 µM [9] [%] | CLhep predicted at 0.75 h, 1 µM (in vitro [10]) [mL/min/kg] | CLint scaled at 0.75 h, 1 µM (in vitro [11]) [mL/min/kg] | t1/2 [12] [h] | Kd [13] [nM]
O=C(N[C@@H](Cn1ccnc1)c1ccc(Cl)cc1Cl)c1ccc(-c2nnc(-c3cc(F)cc(OCC(F)(F)F)c3)o2)cc1 | 51 | 11.3 | 1.85 | 84.7 | 7.33 | 1.08 | 43.6 | 5.58 | 65 | 29 | 50.4 | 0.933 | –
O=C(N[C@@H](Cn1ccnc1)c1ccc(Cl)cc1Cl)c1ccc(-c2nnc(-c3ccc(-c4ccccn4)cc3F)o2)cc1 | 26 | 15 | 1.38 | 36.5 | 8.75 | 2.48 | 26 | 5.49 | 61 | 29.7 | 51.6 | 0.9 | –
O=C(N[C@@H](Cn1ccnc1)c1ccc(Cl)cc1Cl)c1ccc(-c2nnc(-c3ccc(N4CCOCC4)cc3)o2)cc1 | 3 | – | – | – | – | – | – | 4.45 | 29 | – | – | – | –
O=C(N[C@@H](Cn1ccnc1)c1ccc(Cl)cc1Cl)c1ccc(-c2nnc(-c3cccc(Br)c3)o2)cc1 | 41 | 9.47 | 2.2 | 126 | 6.53 | 0.717 | 55 | 5.4 | 84 | 19 | 27 | 1.77 | –
O=C(N[C@@H](Cn1ccnc1)c1ccc(Cl)cc1Cl)c1ccc(-c2nnc(-c3ccc(Cl)c(Cl)c3)o2)cc1 | 55 | 11.4 | 1.83 | 107 | 7.39 | 0.85 | 49 | 5.68 | 92 | 35 | 70 | 0.667 | –
O=C(N[C@@H](Cn1ccnc1)c1ccc(Cl)cc1Cl)c1ccc(-c2nnc(-c3cc(-c4ccccn4)ccc3F)o2)cc1 | 24 | 10.2 | 2.05 | 238 | 6.85 | 0.383 | 65 | 5.49 | 83 | 29 | 49.4 | 0.95 | –
O=C(N[C@@H](Cn1ccnc1)c1ccc(Cl)cc1Cl)c1ccc(-c2nnc(-c3cccc(-c4ccccn4)c3)o2)cc1 | 34 | 13.1 | 1.58 | 152 | 8.06 | 0.6 | 56 | 5.33 | 77 | 35 | 68 | 0.683 | –
CS(=O)(=O)c1ccc(-c2nnc(-c3ccc(C(=O)N[C@@H](Cn4ccnc4)c4ccc(Cl)cc4Cl)cc3)o2)cc1Cl | 32 | 9.31 | 2.23 | 56 | 6.45 | 1.62 | 34.5 | 3.83 | 53 | 42 | 104 | 0.45 | –
O=C(N[C@@H](Cn1ccnc1)c1ccc(Cl)cc1Cl)c1ccc(-c2nnc(-c3ccc(-c4ccccn4)cc3)o2)cc1 | 23 | 10.8 | 1.92 | 95 | 7.15 | 0.95 | 46 | 5.33 | 66 | 40 | 94 | 0.5 | –
O=C(N[C@@H](Cn1ccnc1)c1ccc(Cl)cc1Cl)c1ccc(-c2nnc(-c3cc(F)cc(-c4ccccn4)c3)o2)cc1 | 80 | 96.6 | 0.217 | 55 | 17.3 | 1.65 | 34 | 5.49 | 87 | 24 | 36 | 1.3 | 61
O=C(N[C@@H](Cn1ccnc1)c1ccc(Cl)cc1Cl)c1ccc(-c2nnc(-c3cccc(N4CCOCC4)c3)o2)cc1 | 15 | – | – | – | – | – | – | 4.45 | 58 | – | – | – | –
